The results in this text go back to ChEMBL document CHEMBL1157559, “Synthesis and biological evaluation of novel pyrazolyl-2,4-thiazolidinediones as anti-inflammatory and neuroprotective agents” (Bioorg Med Chem, 2010).

The test system of series [1] is SH-SY5Y. The experiment in a line: Neuroprotective activity in human SH-SY5Y cells assessed as inhibition of LPS, IFN-gamma-stimulated THP1 cellular supernatant-induced cytotoxicity after 72 hrs by LDH assay. It counts as functional, cell-based. The method in brief:
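SH-SY5Y cells plated 24 h, then medium replaced with supernatant from THP-1 cells stimulated with LPS + IFN-γ for 48 h. Compound added directly to the SH-SY5Y cells at the time of transfer. Cell death measured by LDH release after 72 h; 4–6 independent experiments.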

Series [2] has as its system THP-1. Put plainly: Cytotoxicity against LPS and IFN-gamma-stimulated human THP1 cells after 24 hrs. It counts as functional, cell-based. The conditions noted are these: THP-1, 24 h. The method in brief:
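THP-1 cells, 24-well, in DMEM-F12 with 5% FBS. Compound or DMSO added 15 min before LPS 0.5 µg/mL plus IFN-γ 150 U/mL. After 24 h, LDH release (fraction of Triton-lysed value, OD 490) and MTT were read. EC50 taken from curves of at least three independent experiments; the lower of the two assay values was reported.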

Series [3] has as its target T1, Prostaglandin G/H synthase 2 (Homo sapiens) (UniProt P35354).
T1 sequence (whole entry): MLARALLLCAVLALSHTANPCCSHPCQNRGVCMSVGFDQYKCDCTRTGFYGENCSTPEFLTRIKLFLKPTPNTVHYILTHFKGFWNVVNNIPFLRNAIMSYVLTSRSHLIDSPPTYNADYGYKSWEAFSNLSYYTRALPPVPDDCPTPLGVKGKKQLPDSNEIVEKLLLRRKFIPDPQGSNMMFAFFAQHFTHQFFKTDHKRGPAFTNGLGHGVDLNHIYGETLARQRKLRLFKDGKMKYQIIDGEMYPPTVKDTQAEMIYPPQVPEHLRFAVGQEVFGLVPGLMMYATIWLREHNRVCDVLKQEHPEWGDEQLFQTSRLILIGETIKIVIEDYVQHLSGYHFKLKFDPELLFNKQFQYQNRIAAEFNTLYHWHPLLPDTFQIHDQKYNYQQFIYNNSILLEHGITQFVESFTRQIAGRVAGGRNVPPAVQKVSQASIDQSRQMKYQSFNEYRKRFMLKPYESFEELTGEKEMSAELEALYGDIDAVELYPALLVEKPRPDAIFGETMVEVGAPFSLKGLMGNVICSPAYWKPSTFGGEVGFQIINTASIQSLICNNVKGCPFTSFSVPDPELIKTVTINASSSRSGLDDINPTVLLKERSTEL
To be noted: at 10 µM.

The subject of series [4] is Rattus norvegicus. Put plainly: Antiinflammatory activity in Wistar albino rat acute inflammatory model assessed as inhibition of formalin-induced paw edema at 20 mg/kg, po administered 1 hr before formalin challenge measured after 1 hr by plethysmometer relative to control. It counts as functional. Also on record: scale not given: the % may be the effect or the level left. The method in brief:
(§1)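 Male Wistar rats, 180–200 g, groups of five. Test compound 20 mg/kg po; 1 h later 0.1 mL 2% formalin injected subplantar into left hind paw under light ether anesthesia. Paw volume by water plethysmometer at 0 and 1, 2, 3, 4 h after formalin. % inhibition = (Vt−V0)control minus (Vt−V0)treated, divided by (Vt−V0)control ×100. Mean ± SEM, ANOVA with Student–Newman–Keuls.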

A short description of series [5]: Acute toxicity in po dosed Swiss albino mouse after 24 hrs. The conditions noted are these: in vivo, read-out: ALD50. It counts as organism-based. The essentials: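 Four groups of five Swiss albino mice (20–30 g), fasted 24 h beforehand, given compounds orally at graded doses of 0–300 mg/kg. Mortality recorded at each dose level after 24 h to estimate the acute lethal dose (ALD50).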

In series [6] the test system is Rattus norvegicus. Put plainly: Antiinflammatory activity in Wistar albino rat acute inflammatory model assessed as inhibition of formalin-induced paw edema at 20 mg/kg, po administered 1 hr before formalin challenge measured after 4 hrs by plethysmometer relative to control. It counts as functional. Details: scale not given: the % may be the effect or the level left. The method in brief:
as §1

The target of series [7] is T2, Prostaglandin G/H synthase 1 (Ovis aries) (UniProt P05979).
T2 sequence (whole entry): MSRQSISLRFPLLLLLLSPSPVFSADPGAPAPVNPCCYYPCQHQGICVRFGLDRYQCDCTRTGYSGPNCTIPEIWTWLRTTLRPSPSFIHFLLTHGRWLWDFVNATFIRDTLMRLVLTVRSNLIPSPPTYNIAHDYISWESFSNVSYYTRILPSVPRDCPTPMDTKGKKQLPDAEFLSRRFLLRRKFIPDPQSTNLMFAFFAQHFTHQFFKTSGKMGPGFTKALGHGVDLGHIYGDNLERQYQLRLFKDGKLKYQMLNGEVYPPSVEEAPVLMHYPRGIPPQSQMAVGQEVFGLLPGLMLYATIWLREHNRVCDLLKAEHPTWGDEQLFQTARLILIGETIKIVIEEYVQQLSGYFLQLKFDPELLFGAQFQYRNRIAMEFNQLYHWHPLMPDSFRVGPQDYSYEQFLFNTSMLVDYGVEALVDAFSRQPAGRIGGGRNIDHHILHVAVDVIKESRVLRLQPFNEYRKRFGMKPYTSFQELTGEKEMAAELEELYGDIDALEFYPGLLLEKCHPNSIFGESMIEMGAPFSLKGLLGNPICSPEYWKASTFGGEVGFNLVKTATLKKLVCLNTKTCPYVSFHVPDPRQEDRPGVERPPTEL
Put plainly: Inhibition of ovine COX1 at 10 uM. The method in brief: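 Kit assay with ovine COX-1, run per manufacturer's protocol. Read-out was percent inhibition of prostaglandin production, with compound at 10 µM and three experiments.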

Series [8] has as its system Rattus norvegicus. Put plainly: Antiinflammatory activity in Wistar albino rat acute inflammatory model assessed as inhibition of formalin-induced paw edema at 20 mg/kg, po administered 1 hr before formalin challenge measured after 2 hrs by plethysmometer relative to control. It counts as functional. Also on record: scale not given: the % may be the effect or the level left. The method in brief: as §1

The subject of series [9] is Rattus norvegicus. The experiment in a line: Gastrointestinal toxicity in Wistar albino rat assessed as ulceration at 100 mg/kg/day, po administered twice daily for 3 days. Also on record: route oral. The conditions noted are these: in vivo, 72 h. It counts as organism-based. The method in brief:
(§2)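 Male rats 180–200 g, groups of five, fasted 12 h with water available. Compounds given orally as two equal doses at 0 and 12 h, 100 mg/kg per day, for three successive days; vehicle control 1% gum acacia. Rats killed 6 h after last dose. Stomach opened along greater curvature, washed with cold saline and inspected under 3× lens for hyperemia, hemorrhage, erosions or ulcers.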

Series [10] has as its system SH-SY5Y. The experiment in a line: Antineurotoxicity in human SH-SY5Y cells assessed as inhibition human THP1 cell supernatant-induced cytotoxicity compound pretreated 24 to 48 hrs to THP1 cells measured after 72 hrs of supernatant addition. It counts as functional, cell-based. The method in brief:
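THP-1 cells in DMEM-F12 with 5% FBS, pretreated 15 min with compound or DMSO, then stimulated with LPS 0.5 µg/mL plus IFN-γ 150 U/mL for 24 or 48 h. Cell-free supernatant transferred to SH-SY5Y cells plated 24 h earlier. After 72 h, viability by LDH release and MTT. IC50 from curves of at least three independent experiments.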

The subject of series [11] is Rattus norvegicus. The experiment in a line: Antiinflammatory activity in po dosed Wistar albino rat acute inflammatory model assessed as inhibition of formalin-induced paw edema administered 1 hr before formalin challenge measured after 3 hrs by plethysmometer. It counts as functional. The essentials:
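Rats dosed orally at 5, 10, 20, 40 and 50 mg/kg body weight. Edema volume inhibition measured 3 h after subplantar formalin (2%, 0.1 mL), and ED50 determined from these doses.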

In series [12] the test system is THP-1. Put plainly: Inhibition of MCP1 release in human THP1 cells after 24 hrs by ELISA. It counts as functional, cell-based. The method in brief: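 THP-1 cells pretreated 15 min with compound, then stimulated with LPS 0.5 µg/mL plus IFN-γ 150 U/mL. After 24 h, MCP-1 (ng/mL) measured in cell-free medium by ELISA.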
In general terms: An ELISA detects its analyte on a solid surface through an enzyme-linked reagent.

The test system of series [13] is Rattus norvegicus. Put plainly: Antiinflammatory activity in Wistar albino rat acute inflammatory model assessed as inhibition of formalin-induced paw edema at 20 mg/kg, po administered 1 hr before formalin challenge measured after 3 hrs by plethysmometer relative to control. Details: scale not given: the % may be the effect or the level left. It counts as functional. The essentials: as §1

In series [14] the test system is Rattus norvegicus. Put plainly: Gastrointestinal toxicity in Wistar albino rat assessed as hyperemia at 100 mg/kg/day, po administered twice daily for 3 days. The conditions noted are these: in vivo, 72 h. Details: route oral. It counts as organism-based. The essentials:
as §2

Series [15] concerns Rattus norvegicus. Put plainly: Antiinflammatory activity in Wistar albino rat sub-acute inflammatory model assessed as inhibition of formalin-induced paw edema at 20 mg/kg, po administered daily for 7 days by plethysmometer relative to control. It counts as functional. The conditions noted are these: 168 h. The essentials: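 Rats dosed orally at 20 mg/kg daily for 7 consecutive days. 0.1 mL 2% formalin given subplantar in left hind paw under light ether 1 h after the first oral dose, with a second injection on day 3. Paw edema weight (g) measured on day 8. % inhibition = (control − treated)/control ×100. Groups of five.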

Series [16] has as its system SH-SY5Y. The experiment in a line: Neuroprotective activity in human SH-SY5Y cells assessed as inhibition of H2O2-induced cytotoxicity after 72 hrs by LDH assay. It counts as functional, cell-based. The method in brief:
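SH-SY5Y cells plated in DMEM-F12 with 5% FBS. After 24 h, medium replaced with medium containing H2O2 (500 µM in methods, 250 µM in figure legend), and compound added directly at that time. Cell death measured by LDH release 72 h later.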

For series [17], the system named is Rattus norvegicus. The experiment in a line: Antiinflammatory activity in Wistar albino rat sub-acute inflammatory model assessed as inhibition of turpentine oil-induced granuloma pouch exudate volume at 20 mg/kg, po 1 hr before turpentine oil challenge for 7 days assessed measured on day 8. It counts as functional. The essentials:
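Male rats 120–150 g, five per group. Subcutaneous dorsal pouch made under ether with 2 mL air, then 0.5 mL turpentine oil injected. Compound 20 mg/kg po 1 h before turpentine, then daily for seven days. On day 8 exudate drawn by syringe under anesthesia and volume measured. % inhibition = (Vcontrol − Vtreated)/Vcontrol ×100.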

Active and inactive are the calls of the source. The calls are words filed in the database; no cut-off is given here.

Turning to `C=CCN1C(=O)S/C(=C\c2cn(-c3ccccc3)nc2-c2ccc(Cl)cc2)C1=O`, the inhibition result in [1], in series [12] and in series [16] was “inactive” throughout. For the same compound, the concentration giving a half-maximal response (EC50) (usually the concentration giving half of the maximal effect) in [2] was 120 µM. For the same compound, the inhibition – broadly, the relative decrease from the control value, in per cent – in series [3] is 13.6%; in series [7] it was 26.5%. Moreover, the Activity in [4] is 53%; in [6], 66%; in [8], 63%; in [9] it was 0%; in [13], 72%; in series [14], “Non-toxic”. Further, the LD50 at 24 h in series [5] is greater than 300 mg/kg. The IC50 – broadly, the concentration that gives 50% inhibition – in series [10] is 10 µM. Moreover, the ED50 (commonly the midpoint of the dose-response relation) in [11] stood at 15.4 mg/kg. In addition, the inhibition in vivo (as a rule, the percentage by which the read-out fell short of the control) at 20 mg/kg in [15] turned out to be 47%; in [17], 50%.
